Most compounds without a hit are left out; they make up all but 2.3% or so of the library.
PAX8 inh HTS: inhibitors of PAX8 transcriptional activity in RMG-I cells | RMG-I TPO-luciferase reporter, SteadyGlo, 24 h | inhibition, % at 12.6 µM | actives 1.2% (n = 360,000) | AID 652154;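 active = mean replicate inhibition at least 60% with every replicate also reaching 60%; inconclusive = only one of the two criteria is met; inactive = mean below 60% and not all replicates reaching 60%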;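 note: luciferase light reporting Pax8 driven TPO promoter activity; plate controls were median of neutral control wells for no effect and mitoxantrone controls for full effect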
PGC1a acetyl inh: PGC1a acetylation modulation, inhibitor mode | AID 651687 | actives 0.17% (n = 350,000) | inhibition, % at 15.6 µM | U2OS PGC1a acetylation, AlphaScreen anti-acetyl-lysine; with virally co-expressed GCN5 acetyltransferase;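 active = every replicate shows inhibition of at least 40%; inconclusive = mean inhibition at least 40% but some replicate below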;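 note: 0% = neutral control wells and 100% = positive control wells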
F508del corr: correctors of CFTR F508del function in bronchial epithelial cells; CFBE cells, YFP halide quenching; stimulated with forskolin plus potentiator P3; % fluorescence drop versus neutral controls; activity (quench increase), % at 7.58 µM; actives 0.36% (n = 350,000); AID 720511;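 active = mean added fluorescence quench of at least 8% versus neutral control, with both replicates also reaching 8%; inconclusive = only one of the mean or replicate conditions met; inactive = mean below 8% and not both replicates reaching 8%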;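 note: cells transiently co-express mutant CFTR-F508del with the halide-sensitive YFP; corrector assay measuring rescue of mutant channel to the surface after 24 h compound exposure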
FN deposition inh: fibronectin deposition inhibition | AH1F fibroblasts, Alexa488-fibronectin deposition fluorescence, overnight | inhibition, % at 12.6 µM | actives 0.086% (n = 350,000);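 active = mean inhibition across replicates of 30% or more, regardless of how many single replicates reach that level; inconclusive = mean under 30% yet at least half of replicates reach 30%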;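 note: positive control wells lacked labelled fibronectin entirely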
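Assay system: AH1F fibroblasts assembling fluorescent fibronectin matrix; Amount: 10000 AH1F cells per well; Buffer or medium: DMEM, 2% serum; Probe or stimulus: Alexa488-fibronectin, 24 nM final in well; Doses: single compound dose, delivered by pin transfer; Incubation: 1 h adhesion, overnight exposure; Measured by: fluorescence 485/525 nm; Read-out: fibronectin deposition inhibition.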
EWS-Fli inh: inhibitors of EWS/Fli oncoprotein transcriptional activity. A673 NR0B1-luciferase reporter, viability-normalised. actives 0.67% (n = 350,000). inhibition, % at 12.6 µM;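 active = mean inhibition of at least 50% after viability correction, with every replicate also passing that limit; inconclusive = mean reaches 50% but only one of two replicates passes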;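 note: firefly luciferase signal divided by Alamar Blue viability fluorescence both relative to DMSO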
Env fusion inh: inhibitors of HIV Env-mediated cell fusion | HeLa-JRFL Env/CEM21 cell fusion, luciferase | actives 1.1% (n = 360,000) | inhibition, % at 12.3 µM;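 active = mean replicate inhibition score of at least 50 and every replicate individually at or above 50; inconclusive = only one of the two criteria met; inactive = mean below 50 and not all replicates reaching 50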;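 note: 0% = plate neutral controls and 100% = maraviroc near 300 nM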
Numbers without * were called inactive; ? = inconclusive; . = no result shown; ! = not active in a repeat; [ ] = another dose, or the depositor's remark.

SMILES | PAX8 inh HTS | PGC1a acetyl inh | F508del corr | FN deposition inh | EWS-Fli inh | Env fusion inh
CC1CCc2sc3ncnc(N4CCOCC4)c3c2C1 (stereo not drawn) | . | 20 | . | . | . | .
COc1cc(C2c3cc4c(cc3C(OC3OC5COC(c6cccs6)OC5C(O)C3O)C3COC(=O)C23)OCO4)cc(OC)c1O (stereo not drawn) | 69* | . | -3 | -7 | 60* | -120
COc1cccc(Nc2nnc(SCN3C(=O)c4ccccc4C3=O)s2)c1 | 84* | -2 | 0 | -3 | -14 | .
CO[C@@H]1CN(C)C(=O)c2cc(NC(=O)c3ccccc3)ccc2OC[C@@H](C)N(C)C[C@@H]1C | . | 5 | 0 | 4 | -2 | .
CCNC(=O)[C@@H]1[C@@H](CO)[C@@H]2Cn3c(ccc(-c4cccnc4)c3=O)[C@@H]2N1Cc1ccc2c(c1)OCO2 | 0 | . | 1 | . | -3 | .
COc1ccc2c3c([nH]c2c1)[C@H](CO)N(Cc1ccccc1Cl)CC31CN(C(C)=O)C1 | . | 12 | -1 | . | -8 | .
CCCNC(=O)C[C@H]1CC[C@H]2[C@@H](COC[C@@H](O)CN2Cc2ccccc2F)O1 | 2 | 6 | 4 | 1 | -3 | -11[16.7 µM]
CC(=O)Nc1sc(C)c(C)c1C(=O)OCC(=O)N(CC(C)C)c1c(N)n(Cc2ccccc2)c(=O)[nH]c1=O | -11 | -3 | -7 | -5 | 63* | -5
COc1ccc(-n2ncc(S(=O)(=O)c3ccccc3)c2-c2ccc(Cl)cc2)cc1 | . | -47 | . | 0 | . | 60*
O=[N+]([O-])c1ccc(Oc2cccnc2)c([N+](=O)[O-])c1 | 64* | 9 | -3 | -1 | 1 | -82
O=C(Nc1ccccc1)c1ccc(Nc2c([N+](=O)[O-])cc([N+](=O)[O-])c3ccccc23)cc1 | 18 | . | . | -1 | . | 37
O=C(C[C@H]1C[C@@H]2c3cc(NC(=O)NC4CCCC4)ccc3O[C@@H]2[C@H](CO)O1)NCc1ccncc1 | -6 | 5 | 1 | -2 | -2 | 16[16.7 µM]
O=C1/C(=C/c2ccncc2)CCC/C1=C\c1ccncc1 | 71* | 78* | -11 | 1 | 71* | 89*
Cc1ccccc1-c1ccc(C2[C@@H]3CN(C(=O)c4ccc(F)cc4)C[C@H]2N3)cc1 (stereo partly drawn) | 65*! | -11 | 3 | 2 | -3 | .
O=C(N/N=C/c1ccccc1C(=O)O)c1ccc(COc2cccc3cccnc23)cc1 | 9 | 4 | -2 | -12 | -1 | 10
CCCCN(C)C1=CC2=CC(=C(C#N)C#N)CCC2CC1 (stereo not drawn) | 13 | . | 34* | 3 | 30 | 0
CCOc1cnn(-c2cc(Oc3ccc(C)cc3)ncn2)c(=O)c1Cl | . | 4 | . | . | . | .
CN(C)Cc1cn(CC[C@H]2CC[C@@H](NS(=O)(=O)c3ccc(-c4ccccc4)cc3)[C@@H](CO)O2)nn1 | 8 | -6 | -3 | -4 | 11 | 14[16.7 µM]
Cc1ccc(C#CC[N+]2(CC#Cc3ccc(C)cc3)CCCCC2)cc1 | 69* | . | 4 | 0 | 33 | 30
O=C(c1cc([N+](=O)[O-])ccc1N1CCOCC1)N1CCN(c2ccccc2)CC1 | 91* | . | -2 | 0 | . | -106
C[C@H](CO)N1C[C@H](C)[C@@H](CN(C)C(=O)c2ccc3c(c2)OCO3)Oc2ncc(C3=CCCCC3)cc2C1=O | 13 | -26 | -3 | 8 | 9 | 0[16.7 µM]
COc1ccc(C(C)=O)cc1CC1(C)C(=O)Nc2ccc(OC(F)(F)F)cc21 (stereo not drawn) | . | -14 | -1 | 3 | -5 | 10
C[C@@H]1CCCCO[C@H](CN(C)C(=O)Nc2ccc(C(F)(F)F)cc2)[C@H](C)CN([C@H](C)CO)C(=O)c2cc(NS(=O)(=O)c3ccc(F)cc3)ccc2O1 | 50 | 15 | 1 | 8 | -17 | 30[16.7 µM]
CC(C)C(=O)N1CCN(c2ccc(NC(=O)c3ccc([N+](=O)[O-])o3)cc2)CC1 | 97* | . | 1 | 4 | 35 | -387
C[C@H](CO)N1C[C@H](C)[C@H](CN(C)Cc2ccccn2)Oc2cc(C#CC3CC3)ccc2S1(=O)=O | . | -17 | 4 | -8 | 5 | -17[16.7 µM]
SMILES | PAX8 inh HTS | PGC1a acetyl inh | F508del corr | FN deposition inh | EWS-Fli inh | Env fusion inh
COc1ccc(OC)c(NC(=O)COc2ccc3c(c2)CCC3)c1 | -4 | . | -7 | -3 | -6 | 70*
Cc1cc(C(=O)Nc2cccc3c2O[C@H](CN(C)Cc2ccc(Oc4ccccc4)cc2)[C@@H](C)CN([C@@H](C)CO)C3=O)n(C)n1 | 68* | -1 | 3 | . | -19 | 15[16.7 µM]
O=C(CC1SC(=Nc2cccc3ccccc23)N(Cc2ccccn2)C1=O)Nc1ccccc1Br (stereo not drawn) | 96* | . | 0 | 5 | 5 | .
Cc1ccc2nc(-c3ccc(NC(=O)CCS(=O)(=O)c4ccccc4)cc3)sc2c1 | 38 | . | 2 | -12 | 70* | -153
Cc1cc(Nc2cccc(Br)c2)c2ccccc2n1 | 1 | -18 | . | 2 | 11 | 66*
Cc1cc(N/N=C/c2ccccc2Cl)nc(NCc2ccccc2)n1 | -43 | . | . | -2 | . | .
C[C@@H]1CN([C@H](C)CO)C(=O)c2cc(NC(=O)Nc3ccc(C(F)(F)F)cc3)ccc2O[C@@H](C)CCCCO[C@H]1CN(C)C(=O)Nc1ccc(C(F)(F)F)cc1 | 96* | -9 | 1 | -11 | 3 | 115*[16.7 µM]
O=C(NCCN1C(=O)S/C(=C\c2ccc(OC(F)F)cc2)C1=O)[C@@H]1CCCN1C(=O)c1cccs1 | 4 | . | . | -2 | 19 | 3
NC[C@H]1O[C@@H](n2ccc(N)nc2=O)[C@H](O)[C@@H]1O | 7 | 7 | -4 | -6 | 8 | 31
CC[C@H]1CN2CCc3cc(OC)c(OC)cc3C2C[C@@H]1C[C@H]1NCCc2cc(OC)c(OC)cc21 (stereo partly drawn) | 111* | . | -10 | 19 | 59* | .
Cc1cc(SCC(=O)N(CC(C)C)c2c(N)n(CC(C)C)c(=O)[nH]c2=O)nc2ccccc12 | -5 | 9 | -1 | 0 | 4 | 2
OC(CNc1nc(C(F)(F)F)nc2ccccc12)c1ccccc1 (stereo not drawn) | -12 | 8 | 0 | 2 | 3 | 58*
N#Cc1c(OCC(=O)c2ccccc2)nc2c(c1-c1ccco1)CCc1ccccc1-2 | . | -11 | . | . | . | -61
O=C(C[C@H]1CC[C@H]2[C@@H](COC[C@@H](O)CN2Cc2ccccc2)O1)NCCCN1CCOCC1 | 0 | 0 | 3 | -11 | 1 | .
Cc1ccc(S(=O)(=O)N(C)C[C@H]2OCCCC[C@H](C)Oc3ccc(NS(=O)(=O)c4ccccc4)cc3C(=O)N([C@@H](C)CO)C[C@@H]2C)cc1 | 50 | -8 | 0 | . | -6 | -9[16.7 µM]
COc1ccc(/C=C2/CCc3ccccc3C2=O)cc1OC | -76 | 7 | . | 0 | . | 58*
CO[C@H]1CN(C)C(=O)c2cc(NC(C)=O)ccc2OC[C@@H](C)N(Cc2nccs2)C[C@H]1C | . | 3 | 1 | 5 | -4 | 70*[16.7 µM]
O=C(Sc1cccc2cccnc12)c1ccc(F)cc1 | 106* | . | . | . | 49 | 37

High-throughput results from PubChem BioAssay.
